For data set [1], the target named is T1, Metabotropic glutamate receptor 5 (Homo sapiens, UniProt P41594). Nature of the data set: Displacement of [3H]M-MPEP from mGluR5 (unknown origin) measured after 60 mins. An outline of the steps:
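The [³H]M-MPEP competition used rat cortical membranes or human mGlu5a A18 cell membranes in Tris pH 7.6 buffer with MgCl₂ and CaCl₂, 60 min at 25°C. Curves were generally 7 concentrations in duplicate or triplicate. IC50 was converted to Ki by Cheng–Prusoff, with Kd from a Scatchard plot. Non-specific binding was defined with M-MPEP.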
Target sequence in this assay (P41594 whole entry): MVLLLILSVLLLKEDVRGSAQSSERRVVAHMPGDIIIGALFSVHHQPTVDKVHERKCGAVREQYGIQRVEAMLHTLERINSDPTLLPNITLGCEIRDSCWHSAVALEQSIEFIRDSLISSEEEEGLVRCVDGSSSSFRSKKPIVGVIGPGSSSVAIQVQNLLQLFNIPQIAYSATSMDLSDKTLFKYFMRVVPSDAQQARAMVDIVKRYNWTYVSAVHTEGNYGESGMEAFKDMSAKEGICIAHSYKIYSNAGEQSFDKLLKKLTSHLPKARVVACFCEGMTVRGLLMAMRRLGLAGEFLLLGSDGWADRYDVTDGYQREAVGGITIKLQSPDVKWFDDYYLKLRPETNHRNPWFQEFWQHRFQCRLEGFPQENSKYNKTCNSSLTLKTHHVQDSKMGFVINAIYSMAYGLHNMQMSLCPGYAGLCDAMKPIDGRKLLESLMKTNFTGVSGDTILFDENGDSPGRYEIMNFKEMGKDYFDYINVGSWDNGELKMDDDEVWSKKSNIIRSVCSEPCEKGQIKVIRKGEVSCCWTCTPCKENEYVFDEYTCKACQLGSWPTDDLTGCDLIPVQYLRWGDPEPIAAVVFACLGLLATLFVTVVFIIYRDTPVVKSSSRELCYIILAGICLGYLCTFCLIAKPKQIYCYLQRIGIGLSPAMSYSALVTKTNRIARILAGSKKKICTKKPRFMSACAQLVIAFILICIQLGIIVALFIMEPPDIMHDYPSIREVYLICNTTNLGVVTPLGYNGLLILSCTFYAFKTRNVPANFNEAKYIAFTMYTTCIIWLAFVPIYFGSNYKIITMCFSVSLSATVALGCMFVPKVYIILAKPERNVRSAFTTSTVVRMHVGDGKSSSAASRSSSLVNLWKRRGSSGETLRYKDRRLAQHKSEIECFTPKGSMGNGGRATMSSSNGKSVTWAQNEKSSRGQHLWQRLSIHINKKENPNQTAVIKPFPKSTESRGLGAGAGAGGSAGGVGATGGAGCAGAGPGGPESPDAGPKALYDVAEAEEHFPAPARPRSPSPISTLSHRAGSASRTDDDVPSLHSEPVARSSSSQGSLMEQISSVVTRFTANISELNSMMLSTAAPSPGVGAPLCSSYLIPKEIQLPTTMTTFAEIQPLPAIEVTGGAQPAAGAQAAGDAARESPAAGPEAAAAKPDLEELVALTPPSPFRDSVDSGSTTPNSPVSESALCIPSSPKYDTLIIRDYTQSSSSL
(In general: Displacement assays read how much labelled ligand stays bound in the presence of the test substance.)

Data set [2] concerns the target T1, Metabotropic glutamate receptor 5. Nature of the data set: Displacement of [3H]M-MPEP from mGluR5 (unknown origin) at 1 uM measured after 60 mins relative to control. Put shortly:
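Rat cerebrocortical membranes or membranes from A18 cells expressing human mGlu5a, incubated with [³H]M-MPEP and test compound at 1 µM in 50 mM Tris pH 7.6 with 2 mM MgCl₂ and 2 mM CaCl₂, 60 min at 25°C. Non-specific binding was taken with […]. Result is % displacement, run in duplicate or triplicate.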
Target sequence in this assay (P41594 21-1212 limits assumed): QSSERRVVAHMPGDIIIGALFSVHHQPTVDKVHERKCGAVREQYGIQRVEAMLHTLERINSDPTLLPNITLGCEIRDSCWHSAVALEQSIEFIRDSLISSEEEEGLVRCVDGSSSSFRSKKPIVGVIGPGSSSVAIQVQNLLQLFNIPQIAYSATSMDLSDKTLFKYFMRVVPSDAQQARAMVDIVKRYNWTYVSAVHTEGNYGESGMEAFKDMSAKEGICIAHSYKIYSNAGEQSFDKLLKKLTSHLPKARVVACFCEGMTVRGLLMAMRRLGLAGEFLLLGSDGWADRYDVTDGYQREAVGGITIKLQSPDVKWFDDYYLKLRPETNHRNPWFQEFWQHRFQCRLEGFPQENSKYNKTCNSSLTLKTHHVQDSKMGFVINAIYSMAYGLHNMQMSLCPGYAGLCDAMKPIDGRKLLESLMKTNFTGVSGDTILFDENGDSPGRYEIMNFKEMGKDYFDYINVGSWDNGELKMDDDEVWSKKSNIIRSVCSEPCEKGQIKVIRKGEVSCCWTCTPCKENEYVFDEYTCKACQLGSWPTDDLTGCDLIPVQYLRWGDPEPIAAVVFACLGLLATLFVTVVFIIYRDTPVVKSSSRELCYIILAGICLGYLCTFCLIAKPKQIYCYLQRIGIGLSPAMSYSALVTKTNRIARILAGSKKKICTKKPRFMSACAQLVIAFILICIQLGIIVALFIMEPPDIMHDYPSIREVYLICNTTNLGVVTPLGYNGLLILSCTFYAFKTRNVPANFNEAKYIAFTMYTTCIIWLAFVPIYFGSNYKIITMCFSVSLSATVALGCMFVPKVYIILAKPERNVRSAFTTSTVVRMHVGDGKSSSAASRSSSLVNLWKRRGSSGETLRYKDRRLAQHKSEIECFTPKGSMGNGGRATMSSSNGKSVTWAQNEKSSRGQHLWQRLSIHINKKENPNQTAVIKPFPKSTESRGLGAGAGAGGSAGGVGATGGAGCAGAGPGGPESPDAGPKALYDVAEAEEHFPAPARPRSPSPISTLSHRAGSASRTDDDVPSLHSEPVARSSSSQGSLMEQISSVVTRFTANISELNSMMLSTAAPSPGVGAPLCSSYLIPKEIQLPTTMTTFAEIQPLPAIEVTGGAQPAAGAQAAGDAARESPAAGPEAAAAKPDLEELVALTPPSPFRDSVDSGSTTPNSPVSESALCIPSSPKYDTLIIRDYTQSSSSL

Data set [3] is described as follows: Aqueous solubility of the compound in water. It is filed as physicochemical.
The test system of another data set is Rattus norvegicus. Nature of the data set: Anxiolytic activity in ip dosed rat assessed as increase in water drinking time during punished period by Vogel punished drinking conflict test. It is filed as functional. The following applies: read-out: MED. Put shortly:
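Rats were water-deprived 48 h. On test day, compound was given i.p. in 5% Tween/distilled water at 1, 3 or 10 mg/kg, n=8 per dose. A 30-s unpunished drinking period followed. Comparison to vehicle was by ANOVA with Duncan post-hoc, giving MED.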

Data set [4] is described as follows: Drug level in blood of rat at 10 mg/kg, ip at 40 mins post dose. It is filed as ADME, organism-based. The following applies: read-out: Drug uptake.
The target in data set [5] is Metabotropic glutamate receptor 1 (Homo sapiens) (UniProt Q13255). Nature of the data set: Activity at mGluR1 (unknown origin).

The source of these data is ChEMBL document CHEMBL4052615, “Discovery of 4-amino-3-arylsulfoquinolines, a novel non-acetylenic chemotype of metabotropic glutamate 5 (mGlu5) receptor negative allosteric modulators” (Eur J Med Chem, 2017).

In brackets after ≈: the same amount, converted by molar mass. Activity calls are given as the source filed them. No cut-off for these calls is given here.

Sequence of Metabotropic glutamate receptor 1 (Homo sapiens) (Q13255 19-1194 limits assumed): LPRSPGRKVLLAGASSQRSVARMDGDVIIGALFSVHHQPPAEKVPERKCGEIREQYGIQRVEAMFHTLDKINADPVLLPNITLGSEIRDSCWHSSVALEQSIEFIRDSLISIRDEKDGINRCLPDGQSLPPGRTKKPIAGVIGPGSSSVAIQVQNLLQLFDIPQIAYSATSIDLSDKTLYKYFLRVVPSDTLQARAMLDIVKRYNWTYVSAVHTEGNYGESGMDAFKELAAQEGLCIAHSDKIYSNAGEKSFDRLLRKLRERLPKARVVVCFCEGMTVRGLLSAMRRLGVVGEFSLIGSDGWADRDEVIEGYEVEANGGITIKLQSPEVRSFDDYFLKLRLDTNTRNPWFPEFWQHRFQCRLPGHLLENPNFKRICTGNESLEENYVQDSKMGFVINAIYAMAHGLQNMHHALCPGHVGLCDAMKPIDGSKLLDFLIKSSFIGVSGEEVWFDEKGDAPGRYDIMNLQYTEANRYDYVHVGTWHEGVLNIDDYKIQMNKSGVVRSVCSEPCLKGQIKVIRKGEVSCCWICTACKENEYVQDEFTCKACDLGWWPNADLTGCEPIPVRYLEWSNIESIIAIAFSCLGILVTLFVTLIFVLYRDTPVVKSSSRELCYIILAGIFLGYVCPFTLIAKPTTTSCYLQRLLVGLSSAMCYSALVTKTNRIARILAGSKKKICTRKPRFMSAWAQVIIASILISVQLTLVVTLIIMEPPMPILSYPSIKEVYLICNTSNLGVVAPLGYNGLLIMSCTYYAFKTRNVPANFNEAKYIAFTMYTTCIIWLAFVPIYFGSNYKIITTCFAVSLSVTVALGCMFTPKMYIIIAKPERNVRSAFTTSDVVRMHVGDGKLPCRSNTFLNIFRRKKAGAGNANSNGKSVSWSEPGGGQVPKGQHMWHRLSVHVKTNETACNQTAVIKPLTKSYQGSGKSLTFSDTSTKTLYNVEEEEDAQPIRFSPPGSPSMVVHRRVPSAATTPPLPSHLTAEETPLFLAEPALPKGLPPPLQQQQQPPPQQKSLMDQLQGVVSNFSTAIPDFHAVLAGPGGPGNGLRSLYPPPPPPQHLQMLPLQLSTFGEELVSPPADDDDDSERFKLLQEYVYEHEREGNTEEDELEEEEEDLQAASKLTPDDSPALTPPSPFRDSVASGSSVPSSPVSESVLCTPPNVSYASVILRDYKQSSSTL

In general, Ki refers to the dissociation constant of the complex between target and ligand, obtained from inhibition or displacement. The low end stands for a stronger hold on the target, the high end for a looser hold on the target. The term inhibition denotes how much of the control response was suppressed. As to `O=S(=O)(c1ccccc1)c1cnc2ccccc2c1N1CCCCC1`, the Ki in data set [1] is 307 nM. In addition, the inhibition in data set [2] is 71.4%.
Take `Cc1ccc(S(=O)(=O)c2cnc3ccccc3c2NCc2ccccc2)cc1`: the affinity in data set [1], expressed as Ki, was 198 nM. The molecule further showed an inhibition in data set [2] of 73.5%.
On the same counts, the results for `CC1CCN(c2c(S(=O)(=O)c3cc(F)cc(F)c3)cnc3cc(Cl)ccc23)CC1` are 68.2 nM and 94%.
What is called solubility is how much of the substance goes into solution per volume. The molecule `Cc1ccc2ncc(S(=O)(=O)c3cccc(F)c3)c(N3CCC(C)CC3)c2c1` came in with a solubility in data set [3] of under 3 µM. Further, the inhibition in data set [2] worked out at 94%.
As to `N#Cc1cc(F)cc(S(=O)(=O)c2cnc3cc(Cl)ccc3c2N2CCC(CO)CC2)c1`, the minimal effective dose with Rattus norvegicus was over 10 mg/kg. Moreover, the concentration at 40 min in data set [4] was found to be 608 ng/mL. Moreover, the affinity in data set [1], expressed as Ki, was 24.1 nM. The molecule further registered a solubility in data set [3] of 15 to 45 µM (≈ 6.9 to 20.7 µg/mL).
Regarding `O=S(=O)(c1cccc(Cl)c1)c1cnc2cc(Cl)ccc2c1N1CCC(CO)CC1`, in the data set with Rattus norvegicus, the minimal effective dose was 10 mg/kg. Further, the concentration at 40 min in data set [4] was found to be 193 ng/mL. The inhibition constant Ki in data set [1] worked out at 30.9 nM. Besides, in data set [3], the solubility lay within 15 to 45 µM (≈ 6.77 to 20.3 µg/mL).
In the case of `CC1CCN(c2c(S(=O)(=O)c3ccccc3)cnc3ccccc23)CC1`, in data set [1], the Ki was 108 nM. In addition, in data set [2], the inhibition came out at 89.2%.
Molecule `O=S(=O)(c1ccccc1)c1cnc2ccccc2c1N1CCCCCC1` showed a Ki in data set [1] of 310 nM. Besides, the inhibition in data set [2] was determined as 79.9%.
Regarding `Cc1ccc(S(=O)(=O)c2cnc3ccccc3c2N2CCOCC2)cc1C`, the outcome in data set [5] was inactive.
`CC1CCN(c2c(S(=O)(=O)c3ccc(Cl)c(Cl)c3)cnc3ccc(F)cc23)CC1`: the minimal effective dose in the data set with Rattus norvegicus worked out at 30 mg/kg. For the same molecule, the concentration at 40 min in data set [4] came out at 46 ng/mL. For the same molecule, in data set [1], the affinity, expressed as Ki, was 55.6 nM. The same molecule returned a solubility in data set [3] of under 3 µM. The inhibition in data set [2] is 91%.
Regarding `CC1CCN(c2c(S(=O)(=O)c3ccc(Cl)c(Cl)c3)cnc3ccc(Cl)cc23)CC1`, the minimal effective dose in the data set on Rattus norvegicus was over 30 mg/kg. Also, in data set [4], the concentration at 40 min amounted to 55 ng/mL. The same molecule showed a Ki in data set [1] of 103 nM. For the same molecule, the solubility in data set [3] was under 3 µM. The molecule further returned an inhibition in data set [2] of 86%.
`CC1CCN(c2c(S(=O)(=O)c3ccc(Cl)cc3)cnc3ccc(Cl)cc23)CC1` returned a Ki in data set [1] of 435 nM. In addition, in data set [2], the inhibition turned out to be 92%.
Take `CCN(CC)c1c(S(=O)(=O)c2ccc(C)cc2)cnc2ccccc12`: the Ki in data set [1] was found to be 201 nM. The molecule further came in with an inhibition in data set [2] of 78.3%.
`Cc1ccc(S(=O)(=O)c2cnc3cc(F)ccc3c2N2CCC(C)CC2)cc1F` had an inhibition in data set [2] of 89%.
The molecule `Cc1ccc2ncc(S(=O)(=O)c3ccccc3)c(N3CCC(C)CC3)c2c1` came in with an inhibition in data set [2] of 67%.
With `CC1CCN(c2c(S(=O)(=O)c3ccc(F)c(F)c3)cnc3c(F)cccc23)CC1`, the inhibition in data set [2] was 93%.
In data set [2], `CC1CCN(c2c(S(=O)(=O)c3ccc(F)c(F)c3)cnc3cc(F)ccc23)CC1` came in with an inhibition of 94%.
The molecule `O=S(=O)(c1ccc(F)cc1)c1cnc2cc(F)ccc2c1N1CCSCC1` registered an inhibition in data set [2] of 62.7%.
`CC1CCN(c2c(S(=O)(=O)c3ccc(F)c(F)c3)cnc3ccc(Cl)cc23)CC1`: in data set [2], the inhibition is 72%.
